Measured values of several laboratories.
Cell line: HCT-116
Observed: cell growth or viability

Compound	technique	time	IC50
CC1=C(O)C(=O)C=C2C1=CC=C1[C@@]2(C)CC[C@@]2(C)[C@@H]3C[C@](C)(C(=O)OCCCn4ccc5ccccc54)CC[C@]3(C)CC[C@]12C	MTT	48 h	2.75 µM
COc1c(C)cnc(COc2ccc(NC(=O)Nc3cccc(C(F)(F)F)c3)cc2)c1C	MTT	72 h	12.5 µM
CCOC(=O)/C=C1\S/C(=N\C(=O)c2ccc3ccccc3c2)N(C2CCCCC2)C1=O	–	48 h	11.4 µM
Nc1ncnc2c1ncn2[C@@H]1O[C@H](CO)[C@@H](O)[C@H]1O	WST-1	48 h	41.8 µM
Clc1ccc(C[n+]2cn(CCc3ccccc3)c3ccccc32)cc1	MTT	72 h	18.4 µM
COCCCOc1ccnc(COc2ccc(NC(=O)Nc3cccc(C(F)(F)F)c3)cc2)c1C	MTT	72 h	8.81 µM
Cc1c(O)ccc2ccc(=O)oc12	MTT	36 h	> 20 µM
COc1ccc(-c2nc(C(=O)Nc3nnc(-c4cc5ccccc5[nH]4)s3)cc3c2[nH]c2ccccc23)cc1	MTT	72 h	4.78 µM
O=C(O)C[C@H](O)C[C@H](O)/C=C/c1c(C2CC2)nc2ccccc2c1-c1ccc(F)cc1	SRB	72 h	7.46 µg/mL
O=C(NC(=S)NCCNC(=S)NC(=O)c1ccc2ccccc2c1)c1ccc2ccccc2c1	–	48 h	1.31 µM
CC1=C(O)C(=O)C=C2C1=CC=C1[C@@]2(C)CC[C@@]2(C)[C@@H]3C[C@](C)(C(=O)OCCCCCO)CC[C@]3(C)CC[C@]12C	MTT	48 h	0.48 µM
CC(=O)Oc1ccc2c(CSC(C)=O)cc(=O)oc2c1	MTT	36 h	> 20 µM
CSc1nc(/N=C/c2cccc(O)c2)n(-c2ccc(C(=O)O)cc2)n1	MTT	–	70.1 µM
FC(F)(F)c1ccc(C(c2c[nH]c3ccccc23)c2c[nH]c3ccccc23)cc1	ATP luminescence	22 h	9.3 µM
CCC[C@H](Nc1nc(-c2ccc(NC(=O)NCC)c(OC)c2)ncc1C)c1cccnc1	fluorescence	72 h	0.0477 µM
CNC(=O)c1cc(Oc2ccc(NC(=O)Nc3ccc(Cl)c(C(F)(F)F)c3)cc2)ccn1	MTT	72 h	2.25 µM
O=C(NC(=S)Nc1ccc([N+](=O)[O-])cc1)c1ccc2ccccc2c1	–	48 h	6.09 µM
COc1ccc2oc(=O)cc(CSC(C)=O)c2c1	MTT	36 h	> 20 µM
COc1ccnc(COc2ccc(NC(=O)Nc3ccc(F)cc3)cc2)c1OC	MTT	72 h	22.3 µM
Cc1cc(C)n(-c2nc(Nc3ccc(Cl)cc3)nc(-n3nc(C)cc3C)n2)n1	MTT	72 h	11 µM
CC(=O)Oc1ccc2ccc(=O)oc2c1CBr	MTT	36 h	> 20 µM
O=C(NC(=S)N1CCCCC1)c1ccc2ccccc2c1	–	48 h	9.12 µM
Cc1c(OCC(F)(F)F)ccnc1COc1ccc(NC(=O)Nc2ccc(Cl)c(C(F)(F)F)c2)cc1	MTT	72 h	5.6 µM
COc1cc(/C=N/c2nc(SC)nn2-c2ccc(C(=O)O)cc2)ccc1O	MTT	–	61.1 µM

Compound	technique	time	IC50
O=c1[nH]cc(F)c(=O)[nH]1	WST-1	48 h	9.5 µM
O=C(NC(=S)N1CCCC1)c1ccc2ccccc2c1	–	48 h	6.22 µM
COCCCOc1ccnc(COc2ccc(NC(=O)Nc3cc(F)cc(F)c3)cc2)c1C	MTT	72 h	56.6 µM
CSc1nc(/N=C/c2cc(C)ccc2O)n(-c2ccc(C(=O)O)cc2)n1	MTT	–	43.9 µM
Cc1c(NC(=O)c2ccc(C(C)(C)C)cc2)cccc1-c1cn(C)c(=O)c(Nc2ccc(C(=O)N3CCOCC3)cc2)n1	–	–	> 10 µM
CSc1nc(/N=C/c2ccc(O)cc2)n(-c2ccc(C(=O)O)cc2)n1	MTT	–	68.1 µM
Cn1c(-c2nnc(NC(=O)c3cc4c([nH]c5ccccc54)c(-c4ccc(F)cc4)n3)s2)cc2ccccc21	MTT	72 h	14.3 µM
COc1cc(CNC(=O)CCCC/C=C/C(C)C)ccc1O	SRB	–	40.2 µM
O=Cc1ccc(CO)o1	WST-1	48 h	83.1 µM
O=C1Nc2c(C(F)(F)F)cccc2[C@@]1(c1ccc(O)cc1)c1ccc(OC(F)(F)F)cc1	resazurin	7 days	0.093 µM
COc1ccc(NC(=O)Nc2ccc(OCc3ncc(C)c(OC)c3C)cc2)cc1	MTT	72 h	> 100 µM
O=C(/N=c1\scc(-c2ccccc2)n1C1CCCCC1)c1ccc2ccccc2c1	–	48 h	19.2 µM
CC1=C(O)C(=O)C=C2C1=CC=C1[C@@]2(C)CC[C@@]2(C)[C@@H]3C[C@](C)(C(=O)OCCCOc4ccccc4)CC[C@]3(C)CC[C@]12C	MTT	48 h	1.34 µM
COc1ccc2oc(=O)cc(CCl)c2c1	MTT	36 h	> 20 µM
CC[C@H](C)C(=O)O[C@H]1CCC=C2C=C[C@H](C)[C@H](CC[C@@H]3C[C@@H](O)CC(=O)O3)[C@H]21	SRB	72 h	4.57 µg/mL
COc1cc([C@@H]2c3cc4c(cc3[C@@H](O[C@@H]3O[C@@H]5CO[C@@H](C)O[C@H]5[C@H](O)[C@H]3O)[C@H]3COC(=O)[C@H]23)OCO4)cc(OC)c1O	MTS	72 h	19.3 µM
Cc1ccc([P+](CCCCCCCCCCONC(N)=O)(c2ccc(C)cc2)c2ccc(C)cc2)cc1	imaging	–	3.7 µM
O=C(Nc1nnc(-c2cc3ccccc3[nH]2)s1)c1cc2c([nH]c3ccccc32)c(-c2ccccc2)n1	MTT	72 h	5.12 µM
CS(=O)(=O)c1nc(N)n(-c2ccc(C(=O)O)cc2)n1	MTT	–	48.5 µM
CC1=C(O)C(=O)C=C2C1=CC=C1[C@@]2(C)CC[C@@]2(C)[C@@H]3C[C@](C)(C(=O)OCCCBr)CC[C@]3(C)CC[C@]12C	MTT	48 h	0.52 µM
COc1ccc(-c2nc(C(=O)Nc3nnc(-c4cc5ccccc5n4C)s3)cc3c2[nH]c2ccccc23)cc1	MTT	72 h	8.07 µM
COc1c(C)cnc(COc2ccc(NC(=O)Nc3ccc(Cl)c(C(F)(F)F)c3)cc2)c1C	MTT	72 h	8.17 µM
CC(C)C[C@H](NC(=O)[C@H](Cc1ccccc1)NC(=O)c1cnccn1)B(O)O	ATP luminescence	–	0.0097 µM
